Experimental data: ChEMBL document CHEMBL1212884, “Aryl phosphoramidates of 5-phospho erythronohydroxamic acid, a new class of potent trypanocidal compounds” (J Med Chem, 2010); call rule not given here

Assays:
[1] = Chemical stability of the compound in phosphate buffer saline at pH 7.4 assessed as half life; assay type: physicochemical; settings: for half-life: phosphate buffer saline; for t1/2: buffer
In short: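 Compound incubated in phosphate buffer, pH 7.4, 37 °C, to follow chemical hydrolysis; half-life reported in hours.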

Trypanosoma brucei = assay: Antitrypanosomal activity against Trypanosoma brucei BS427 after 48 hrs by Alamar blue assay; assay type: functional, organism-based
In short: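 Bloodstream-form T. b. brucei s427 wild type, grown in HMI-9 + 10% FCS at 37 °C, 5% CO2. Parasites seeded at 4 × 10^4 cells/mL onto 11-point 1:2 serial dilutions from a 200 μM stock in medium; drug-free well as control. After 48 h, Alamar Blue (0.49 mM in PBS) added, 24 h more; fluorescence ex 544/em 590 nm. EC50 fitted; duplicate, repeated three times.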

Blood = assay: Half life in mouse blood; assay type: ADME, tissue-based
In short: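 Prodrugs incubated in mouse blood to gauge their stability toward esterases. Half-life reported in minutes.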

Liver microsomes = assay: Clearance in pooled human liver microsomes at 0.5 uM; assay type: ADME, Microsome
In short: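 Pooled human liver microsomes (0.5 mg/mL in 50 mM potassium phosphate, pH 7.4) with compound at 0.5 μM; reaction started with excess NADPH. Samples at 0, 3, 6, 9, 15, 30 min, quenched in acetonitrile with internal standard, centrifuged, analysed by UPLC-MS/MS. Rate constant from exponential decay of compound/internal standard peak-area ratio; clearance given as mL/min/g.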

[2] = Chemical stability of the compound in phosphate buffer saline at pH 2 assessed as half life; assay type: physicochemical
[3] = Trypanosoma brucei, BS427, 48 h, read-out: EC50

half-life [1] [h] | SMILES | EC50 (Trypanosoma brucei; [3]) [µM] | t1/2 (Blood) [h] | t1/2 [1] [h] | CL (Liver microsomes) [mL/min/g] | t1/2 [2] [h] | EC50 (Trypanosoma brucei)
0.85 | COC(=O)[C@@H](C)NP(=O)(OC[C@H]1OC(C)(C)O[C@H]1C(=O)NO)Oc1ccc([N+](=O)[O-])cc1 (some centres not stated) | 43.8 |  |  |  |  | 
 | COC(=O)CNP(=O)(OC[C@H]1OC(C)(C)O[C@H]1C(=O)NO)Oc1ccccc1 (some centres not stated) | 11.4 | < 0.25 |  |  |  | 
 | CCOC(=O)[C@@H](C)NP(=O)(OC[C@H]1OC(C)(C)O[C@H]1C(=O)NO)Oc1ccccc1 (some centres not stated) | 0.78 | < 0.25 | 29 |  |  | 
 | COC(=O)[C@H](NP(=O)(OC[C@H]1OC(C)(C)O[C@H]1C(=O)NO)Oc1ccccc1)C(C)C (some centres not stated) | 0.36 | 0.75 | 21 |  |  | 
 | CCOC(=O)[C@H](NP(=O)(OC[C@H]1OC(C)(C)O[C@H]1C(=O)NO)Oc1ccccc1)C(C)C (some centres not stated) | 0.24 | 2 | 61 |  |  | 
 | CC(C)[C@@H](NP(=O)(OC[C@H]1OC(C)(C)O[C@H]1C(=O)NO)Oc1ccccc1)C(=O)OC(C)(C)C (some centres not stated) | 0.09 | 2 | 68 | 5 | 28 | 
 | COC(=O)[C@@H](C)NP(=O)(OC[C@H]1OC(C)(C)O[C@H]1C(=O)NO)Oc1ccc(C)cc1 (some centres not stated) | 0.31 | < 0.25 | 30 |  |  | 
 | CCOC(=O)[C@@H](C)NP(=O)(OC[C@H]1OC(C)(C)O[C@H]1C(=O)NO)Oc1ccc(C)cc1 (some centres not stated) | 0.18 |  | 34 |  |  | 
 | COC(=O)[C@H](NP(=O)(OC[C@H]1OC(C)(C)O[C@H]1C(=O)NO)Oc1ccc(C)cc1)C(C)C (some centres not stated) | 0.15 |  | 45 |  | 28 | 
 | CCOC(=O)[C@H](NP(=O)(OC[C@H]1OC(C)(C)O[C@H]1C(=O)NO)Oc1ccc(C)cc1)C(C)C (some centres not stated) | 0.04 | 0.75 | 25 |  | 15 | 
 | COC(=O)[C@@H](C)NP(=O)(OC[C@H]1OC(C)(C)O[C@H]1C(=O)NO)Oc1ccc(OC)cc1 (some centres not stated) | 3.79 |  |  |  | 8.5 | 
 | CCOC(=O)[C@H](NP(=O)(OC[C@H]1OC(C)(C)O[C@H]1C(=O)NO)Oc1ccc(OC)cc1)C(C)C (some centres not stated) | 0.11 |  |  |  |  | 
30 | COC(=O)[C@@H](C)NP(=O)(OC[C@H]1OC(C)(C)O[C@H]1C(=O)NO)Oc1cccc(C)c1C (some centres not stated) | 0.27 |  |  |  |  | 
 | CCOC(=O)[C@H](NP(=O)(OC[C@H]1OC(C)(C)O[C@H]1C(=O)NO)Oc1cccc(C)c1C)C(C)C (some centres not stated) | 0.05 | 1 | 48 |  | 10 | 
 | Cc1cccc(OP(=O)(N[C@@H](C(=O)OC(C)(C)C)C(C)C)OC[C@H]2OC(C)(C)O[C@H]2C(=O)NO)c1C (some centres not stated) | 0.008 | > 8 | > 24 | 10 |  | 
 | CC1(C)O[C@H](COP2(=O)OCc3ccccc3O2)[C@H](C(=O)NO)O1 (some centres not stated) |  |  |  |  |  | Not Active
 | CC1(C)O[C@H](COP(=O)(O)O)[C@H](C(=O)NO)O1 | > 330 |  |  |  |  | 

SMILES | half-life [1] [h] | EC50 (Trypanosoma brucei; [3]) [µM] | t1/2 (Blood) [h] | t1/2 [1] [h] | CL (Liver microsomes) [mL/min/g] | t1/2 [2] [h] | EC50 (Trypanosoma brucei)
COC(=O)[C@@H](C)NP(=O)(OC[C@H]1OC(C)(C)O[C@H]1C(=O)NO)Oc1ccccc1 (some centres not stated) | 5 |  | < 0.25 |  |  |  | 
